The list is not random: actives were taken first. Their share in the collection is about 3.5%.
MrgX1 antag: antagonists of human MrgX1 receptor; B-score at 10 µM; Q96LB2; MRGX1-HEK293 calcium flux, Fluo-4, BAM8-22 antagonism; hits give low values; 310,000 tested, 1.3% active;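 active = calcium-response B-score plate-corrected more than 3 library SD below zero, starting fluorescence within 5 deviations, no agonist response on first addition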;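 note: peak minus trough fluorescence over baseline after final BAM8-22 challenge near maximal dose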
Target sequence (Q96LB2 whole entry, looked up): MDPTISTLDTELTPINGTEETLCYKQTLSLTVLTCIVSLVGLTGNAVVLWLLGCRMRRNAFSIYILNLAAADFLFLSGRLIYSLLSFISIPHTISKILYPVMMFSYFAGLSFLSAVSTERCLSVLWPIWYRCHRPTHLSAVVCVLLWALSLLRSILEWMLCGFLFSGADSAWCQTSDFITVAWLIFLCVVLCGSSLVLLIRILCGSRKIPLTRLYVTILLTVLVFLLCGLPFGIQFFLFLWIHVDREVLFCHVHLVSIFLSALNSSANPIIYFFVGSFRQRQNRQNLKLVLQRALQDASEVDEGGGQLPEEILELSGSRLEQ
MrgX1 PAM: allosterically activates human MrgX1 receptor signaling | MrgX1-HEK293, Fluo-4 calcium flux, FDSS; hits give high values | B-score at 10 µM | 310,000 tested, 0.63% active;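 active = plate-corrected calcium response at least 3 library SD above typical, normal starting fluorescence, not activating the receptor alone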;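 note: compound read alongside a low EC10 to EC30 dose of BAM8-22 agonist; peak minus trough fluorescence over baseline measured at the second addition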
RGS4 act: potentiators or activators of RGS4. HEK293 M3R/inducible RGS4, carbachol calcium flux Fluo4; hits give low values. B-score at 10 µM. 310,000 tested, 0.92% active;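 active = B-score of the integrated calcium signal more than 4 SD below the library mean, with starting fluorescence not abnormally high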;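 note: negative B-score means reduced calcium response which marks RGS4 activation or potentiation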
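Material: M3R-expressing HEK293 line, RGS4 induced by doxycycline | Schedule: Overnight RGS4 induction, 30 min dye load 37 °C, 20 min compound RT | Measured by: Fluo4 fluorescence kinetic imaging of calcium | Read-out: Integrated calcium ratio converted to B score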
RGS4 block: human RGS4 inhibition; 310,000 tested, 0.45% active; B-score at 10 µM; HEK293 M3R/RGS4 inducible, Fluo-4 calcium flux; hits give high values; triggered by carbachol at its EC20;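 active = B-score, a plate-corrected calcium signal, over three deviations above library mean, with baseline fluorescence within five deviations of library mean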;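 note: RGS4 expression induced by doxycycline in cells with stable M3 receptor; B-score is computed from the integrated fluorescence ratio over baseline after carbachol; higher B-score means a larger calcium signal and so more RGS4 inhibition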
Target sequence (P49798 whole entry, looked up): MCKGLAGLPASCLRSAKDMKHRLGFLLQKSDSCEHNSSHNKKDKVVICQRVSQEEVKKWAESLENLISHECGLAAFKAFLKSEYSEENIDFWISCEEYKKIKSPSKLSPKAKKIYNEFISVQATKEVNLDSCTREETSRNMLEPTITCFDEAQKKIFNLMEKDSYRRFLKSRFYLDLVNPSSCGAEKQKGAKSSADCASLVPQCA
MrgX1 agonist: agonists of human MrgX1 receptor; B-score at 10 µM; MrgX1-HEK293 cells, Fluo-4 calcium fluorescence, agonist mode; hits give high values; 310,000 tested, 0.44% active; Q96LB2;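 active = calcium response B-score plate-corrected fluorescence ratio at least 3 library SD, with starting fluorescence B-score inside 5 SD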
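Test system: Stable human MrgX1 HEK293 cell line | Schedule: Overnight plating before 1 h dye loading | Read-out basis: Baseline-normalised fluorescence change ratio, B-scored | Detection: Kinetic calcium dye fluorescence, Fluo-4 NW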
Numbers stand for hits.

`O=C(Nc1cc(Cl)ccc1Cl)N1CCCC1` gave MrgX1 antag inactive, MrgX1 PAM inactive, RGS4 act inactive, RGS4 block inactive and MrgX1 agonist inactive.
Screening CCCCCCCC(=O)NNC(=O)c1ccc([N+](=O)[O-])cc1 returned MrgX1 antag inactive, MrgX1 PAM 7, RGS4 act inactive, RGS4 block inactive and MrgX1 agonist inactive.
CCOC(=O)COc1nc(-c2ccco2)cc(-c2ccco2)c1C#N was read as MrgX1 antag inactive, MrgX1 PAM inactive, RGS4 act -7.2, RGS4 block inactive and MrgX1 agonist inactive.
`O=C(NCCc1ccc(Cl)cc1)c1nnc(Cc2ccc(Cl)cc2)o1` gave MrgX1 antag inactive, MrgX1 PAM inactive, RGS4 act inactive, RGS4 block inactive and MrgX1 agonist inactive.
For CCOC(=O)c1cnc(SC)nc1Oc1cccc(NS(=O)(=O)c2ccccc2)c1 the results were MrgX1 antag inactive, MrgX1 PAM inactive, RGS4 act inactive, RGS4 block inactive and MrgX1 agonist inactive.
Cc1ccc(C(=O)NC(=S)NNC(=O)COc2ccc([N+](=O)[O-])cc2)cc1 was read as MrgX1 antag inactive, MrgX1 PAM 6.94, RGS4 act inactive, RGS4 block inactive and MrgX1 agonist inactive.
Screening Cc1ccc(C2C=C(c3ccccc3OC(F)F)Nc3ncnn32)cc1 (configuration not stated) returned MrgX1 antag inactive, MrgX1 PAM inactive, RGS4 act inactive, RGS4 block inactive and MrgX1 agonist inactive.
CCOc1ccc(NCc2nnc(SCC(=O)Nc3cc(C)on3)n2-c2ccccc2OC)cc1 was read as MrgX1 antag inactive, MrgX1 PAM inactive, RGS4 act inactive, RGS4 block inactive and MrgX1 agonist inactive.
Fc1cccc(F)c1-n1c(CN2CCCC2)csc1=S was read as MrgX1 antag -5.1, MrgX1 PAM inactive, RGS4 act inactive, RGS4 block inactive and MrgX1 agonist inactive.
CN1CCC(N(C)CC(=O)Nc2ccc3c(c2)OC(F)(F)O3)CC1 was read as MrgX1 antag inactive, MrgX1 PAM inactive, RGS4 act -7.4, RGS4 block inactive and MrgX1 agonist inactive.
`Cc1cc(O)c2c(c1)C(=O)c1cc(O)cc(O)c1C2=O` gave MrgX1 antag inactive, MrgX1 PAM inactive, RGS4 act inactive, RGS4 block inactive and MrgX1 agonist inactive.
For O=C(Nc1ccc(S(=O)(=O)N2CCCCC2)cc1)c1ccc(CN2CCOCC2)cc1 the results were MrgX1 antag -7.7, MrgX1 PAM inactive, RGS4 act inactive, RGS4 block inactive and MrgX1 agonist inactive.
For COCOc1ccc(-c2oc3c(C/C=C(\C)CCC=C(C)C)ccc(O)c3c(=O)c2OCOC)c(OCOC)c1 the results were MrgX1 antag -6.9, MrgX1 PAM inactive, RGS4 act inactive, RGS4 block inactive and MrgX1 agonist inactive.
`COC(=O)[C@H]1C2CCC(C(=O)OC)(CC2)[C@H]1C(=O)OC` gave MrgX1 antag inactive, MrgX1 PAM inactive, RGS4 act inactive, RGS4 block inactive and MrgX1 agonist inactive.
CC(=O)N(c1ccc(C)cc1)C1C=CS(=O)(=O)C1 (configuration not stated) was read as MrgX1 antag inactive, MrgX1 PAM inactive, RGS4 act inactive, RGS4 block inactive and MrgX1 agonist inactive.
For O=[N+]([O-])c1ccc(Cl)c2c1C1C=CCC1C(c1ccccn1)N2 (configuration not stated) the results were MrgX1 antag -5.6, MrgX1 PAM inactive, RGS4 act inactive, RGS4 block inactive and MrgX1 agonist inactive.
`COc1ccc(-c2cn[nH]c2-c2ccc(O)cc2O)cc1` gave MrgX1 antag inactive, MrgX1 PAM inactive, RGS4 act inactive, RGS4 block inactive and MrgX1 agonist inactive.
For Cc1ccc(S(=O)(=O)N2[C@@H](c3ccccc3)C(C(=O)O)=CC[C@H]2c2cccc(C)c2)cc1 the results were MrgX1 antag inactive, MrgX1 PAM inactive and MrgX1 agonist inactive.
For Cc1cccc2cc(/C=N/NC(=O)[C@H]3C[C@@H]3c3ccccc3)c(Cl)nc12 the results were MrgX1 antag inactive, MrgX1 PAM inactive, RGS4 act inactive, RGS4 block inactive and MrgX1 agonist inactive.
Screening NC(=O)C1CCCN(C(=O)CCc2nnc(C3(c4ccc(Cl)cc4)CCC3)o2)C1 (configuration not stated) returned MrgX1 antag inactive, MrgX1 PAM inactive, RGS4 act inactive, RGS4 block inactive and MrgX1 agonist inactive.
O=C(NCCc1ccc(Cl)cc1)c1ccc(CS(=O)Cc2ccccc2Cl)o1 (configuration not stated) was read as MrgX1 antag inactive, MrgX1 PAM inactive, RGS4 act -8.4, RGS4 block inactive and MrgX1 agonist inactive.
Screening COc1cccc(C(C(=O)NCc2ccco2)N(Cc2ccco2)C(=O)Cn2nnc3ccccc32)c1 (configuration not stated) returned MrgX1 antag inactive, MrgX1 PAM inactive, RGS4 act -7.2, RGS4 block inactive and MrgX1 agonist inactive.
`COCCNC(=O)CS(=O)Cc1nc(-c2ccccc2C)oc1C` (configuration not stated) gave MrgX1 antag -5.27, MrgX1 PAM inactive, RGS4 act inactive, RGS4 block inactive and MrgX1 agonist inactive.
For COc1ccccc1CCn1cnc2c3cc(C)ccc3n(C)c2c1=O the results were MrgX1 antag inactive, MrgX1 PAM inactive, RGS4 act -7, RGS4 block inactive and MrgX1 agonist inactive.
For CC1(C)CC(=O)c2sc(NS(C)(=O)=O)nc2C1 the results were MrgX1 antag inactive, MrgX1 PAM inactive, RGS4 act inactive, RGS4 block inactive and MrgX1 agonist inactive.
For CCCCC(=O)N(c1ccc(C(=O)O)cc1)c1nc(-c2ccc(Cl)cc2)c(CC)s1 the results were MrgX1 antag inactive, MrgX1 PAM inactive, RGS4 act -7.4, RGS4 block inactive and MrgX1 agonist inactive.
CN1CCN(c2ccccc2NC(=O)c2ccc(-c3cccc(Cl)c3)o2)CC1 was read as MrgX1 antag inactive, MrgX1 PAM inactive, RGS4 act -8.49, RGS4 block inactive and MrgX1 agonist inactive.
For Cc1ccc(NS(=O)(=O)c2ccc(C(=O)NCC(c3ccco3)N(C)C)cc2)cc1 (configuration not stated) the results were MrgX1 antag -4.9, MrgX1 PAM inactive, RGS4 act inactive, RGS4 block inactive and MrgX1 agonist inactive.
For CC1CCc2c(C(=O)NCc3ccccn3)csc2C1 (configuration not stated) the results were MrgX1 antag inactive, MrgX1 PAM inactive, RGS4 act inactive, RGS4 block inactive and MrgX1 agonist inactive.
COc1cc(CCC(=O)N2CC(C)OC(C)C2)cc(OC)c1OC (configuration not stated) was read as MrgX1 antag inactive, MrgX1 PAM inactive, RGS4 act inactive, RGS4 block inactive and MrgX1 agonist inactive.
`CC1(NC(=O)CC[N+](C)(C)CCO)CS(=O)(=O)CC1S(=O)(=O)[O-]` (configuration not stated) gave MrgX1 antag -5.3, MrgX1 PAM inactive, RGS4 act inactive, RGS4 block inactive and MrgX1 agonist inactive.
`C/C(=N\N=C1\NC(=O)C(CC(=O)NCc2ccccc2)S1)C(C)C` (configuration not stated) gave MrgX1 antag inactive, MrgX1 PAM inactive, RGS4 act inactive, RGS4 block inactive and MrgX1 agonist inactive.
